Reference: ChEMBL document CHEMBL1155469, “Peptide nucleic acids conjugated to short basic peptides show improved pharmacokinetics and antisense activity in adipose tissue” (J Med Chem, 2010)
pIC50: −log10 of the molar value. One block for each molecule: values may come before it. The source made the active and inactive calls. No cut-off for these calls is given here.

Columns and labels:
BCL1 = test: Inhibition of CD40 protein expression in mouse BCL1 cells after 62 hrs by Western blotting; type: functional, cell-based; settings: BCL1, 62 h
Mus musculus [1] = test: Toxicity in Balb/C mouse assessed as change in body weight at 10 to 40 mg/kg, ip administered thrice a week for 2 weeks measured 48 hrs after last dose; type: organism-based; set-up: dose 10-40 mg/kg, route intraperitoneal; settings: in vivo
Method in brief: (§1)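 Male Balb/c mice, 6–8 wk, n=4/group, received compound i.p. in PBS (10 ul/g) 3x/wk for 2 wk. Body weight was monitored throughout. At 48 h after the last dose, mice were anesthetized with isoflurane and bled by cardiac puncture. Serum AST, ALT, BUN, bilirubin, glucose and triglycerides were compared with the saline group. ALT rise below 2x normal was counted as absent.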

Mus musculus [2] = test: Toxicity in Balb/C mouse assessed as change in serum AST levels at 10 to 40 mg/kg, ip administered thrice a week for 2 weeks measured 48 hrs after last dose; type: organism-based; set-up: dose 10-40 mg/kg, route intraperitoneal; settings: in vivo; method in brief: as §1
Mus musculus [3] = test: Toxicity in Balb/C mouse assessed as change in serum ALT levels at 10 to 40 mg/kg, ip administered thrice a week for 2 weeks measured 48 hrs after last dose; type: organism-based; set-up: dose 10-40 mg/kg, route intraperitoneal; settings: in vivo; method in brief: as §1
Mus musculus [4] = test: Toxicity in Balb/C mouse assessed as change in blood urea nitrogen levels at 10 to 40 mg/kg, ip administered thrice a week for 2 weeks measured 48 hrs after last dose; type: organism-based; set-up: dose 10-40 mg/kg, route intraperitoneal; settings: in vivo; method in brief: as §1
Mus musculus [5] = test: Toxicity in Balb/C mouse assessed as change in serum bilirubin levels at 10 to 40 mg/kg, ip administered thrice a week for 2 weeks measured 48 hrs after last dose; type: organism-based; set-up: dose 10-40 mg/kg, route intraperitoneal; settings: in vivo; method in brief: as §1
Mus musculus [6] = test: Toxicity in Balb/C mouse assessed as change in serum glucose levels at 10 to 40 mg/kg, ip administered thrice a week for 2 weeks measured 48 hrs after last dose; type: organism-based; set-up: dose 10-40 mg/kg, route intraperitoneal; settings: in vivo; method in brief: as §1
Mus musculus [7] = test: Toxicity in Balb/C mouse assessed as change in serum triglyceride levels at 10 to 40 mg/kg, ip administered thrice a week for 2 weeks measured 48 hrs after last dose; type: organism-based; set-up: dose 10-40 mg/kg, route intraperitoneal; settings: in vivo; method in brief: as §1
Mus musculus [8] = test: Toxicity in Balb/C mouse assessed as increase in spleen weight at 40 mg/kg, ip administered thrice a week for 2 weeks measured 48 hrs after last dose; type: organism-based; set-up: dose 40 mg/kg, route intraperitoneal; settings: in vivo
Method in brief: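 Male Balb/c mice, 6–8 wk, n=4/group, were dosed i.p. in PBS 3x/wk for 2 wk at 40 mg/kg. They were killed by cervical dislocation 48 h after the last dose. Spleen weight was taken at necropsy and compared with the saline-treated group.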

Mus musculus [9] = test: Inhibition of PTEN expression in Balb/C mouse liver at 10 to 40 mg/kg, ip administered thrice a week for 2 weeks measured 48 hrs after last dose by Western blot analysis; type: functional, organism-based
Method in brief: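 Male Balb/c mice, 6–8 wk, n=4/group, dosed i.p. in PBS 3x/wk for 2 wk and killed 48 h after the last dose. Tissue was homogenized in RIPA buffer with protease inhibitors, and protein was measured by Lowry assay. Lysates were run on 10% PAGE and blotted to PVDF. Blots were probed with rabbit anti-PTEN (1:1000) and HRP anti-rabbit (1:2500), with ECL detection.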

Mus musculus [10] = test: Inhibition of PTEN expression in Balb/C mouse white adipose tissue assessed as reduction of full length transcript at 10 to 40 mg/kg, ip administered thrice a week for 2 weeks measured 48 hrs after last dose […]; type: functional, organism-based
Mus musculus [11] = test: Inhibition of PTEN expression in Balb/C mouse white adipose tissue assessed as upregulation of isoform lacking exon at 10 to 40 mg/kg, ip administered thrice a week for 2 weeks measured 48 hrs after last dose […]; type: functional, organism-based
Mus musculus [12] = test: Inhibition of PTEN expression in Balb/C mouse kidney at 10 to 40 mg/kg, ip administered thrice a week for 2 weeks measured 48 hrs after last dose
Mus musculus [13] = test: Acute toxicity in Balb/C mouse assessed as reduction in body weight at 1.5 to 6.0 umol/kg, ip administered thrice a week for 2 weeks measured 48 hrs after last dose; type: organism-based; settings: in vivo
Method in brief: (§2)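 Male Balb/c mice aged 6–8 weeks, n=4 per group, dosed i.p. with compound suspended in PBS and filter sterilized, 10 ul/g body weight. Body weight tracked throughout the live phase. Under isoflurane anaesthesia, terminal cardiac-puncture bleed; serum taken for transaminases and other chemistries. Sacrifice by cervical dislocation 48 h after last dose, with liver and spleen weighed at necropsy. Kidneys examined by histopathology.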

Mus musculus [14] = test: Acute toxicity in Balb/C mouse assessed as change in spleen weight at 1.5 to 6.0 umol/kg, ip administered thrice a week for 2 weeks measured 48 hrs after last dose; type: organism-based; settings: in vivo; method in brief: as §2
Mus musculus [15] = test: Acute toxicity in Balb/C mouse assessed as change in liver weight at 1.5 to 6.0 umol/kg, ip administered thrice a week for 2 weeks measured 48 hrs after last dose; type: organism-based; settings: in vivo; method in brief: as §2
Mus musculus [16] = test: Acute toxicity in Balb/C mouse assessed as change in plasma chemistry at 1.5 to 6.0 umol/kg, ip administered thrice a week for 2 weeks measured 48 hrs after last dose; type: organism-based; settings: in vivo; method in brief: as §2
Mus musculus [17] = test: Inhibition of IR expression in Balb/C mouse liver assessed as reduction in IR-B transcript at 6.0 umol/kg, ip administered thrice a week for 2 weeks measured 48 hrs after last dose […]; type: functional, organism-based
Method in brief: (§3)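 Male Balb/c mice, n=4 per group, dosed i.p. in PBS and sacrificed 48 h after last dose. Liver, kidney and adipose tissue homogenised at once in 4 M guanidine isothiocyanate, 25 mM EDTA, 50 mM Tris-HCl pH 6. RNA purified on columns and run by fluorescence-based quantitative RT-PCR. Target transcript levels normalised to cyclophilin A and expressed relative to saline-treated controls.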

Mus musculus [18] = test: Inhibition of IR expression in Balb/C mouse kidney assessed as upregulation of IR-A transcript at 6.0 umol/kg, ip administered thrice a week for 2 weeks measured 48 hrs after last dose […]; type: functional, organism-based; method in brief: as §3
Mus musculus [19] = test: Inhibition of IR expression in Balb/C mouse kidney assessed as upregulation of IR-A transcript at 1.5 umol/kg, ip administered thrice a week for 2 weeks measured 48 hrs after last dose […]; type: functional, organism-based; method in brief: as §3
Mus musculus [20] = test: Inhibition of IR expression in Balb/C mouse kidney assessed as reduction in IR-B transcript at 6.0 umol/kg, ip administered thrice a week for 2 weeks measured 48 hrs after last dose […]; type: functional, organism-based; method in brief: as §3
Mus musculus [21] = test: Inhibition of IR expression in Balb/C mouse kidney assessed as reduction in IR-B transcript at 1.5 umol/kg, ip administered thrice a week for 2 weeks measured 48 hrs after last dose […]; type: functional, organism-based; method in brief: as §3
Mus musculus [22] = test: Inhibition of IR expression in Balb/C mouse adipose tissue assessed as reduction in IR-B transcript at 6.0 umol/kg, ip administered thrice a week for 2 weeks measured 48 hrs after last dose […]; type: functional; method in brief: as §3
Mus musculus [23] = test: Inhibition of IR expression in Balb/C mouse adipose tissue assessed as upregulation of IR-A transcript at 6.0 umol/kg, ip administered thrice a week for 2 weeks measured 48 hrs after last dose by […]; type: functional; method in brief: as §3
Mus musculus [24] = test: Inhibition of IR expression in Balb/C mouse liver assessed as upregulation of IR-A transcript at 6.0 umol/kg, ip administered thrice a week for 2 weeks measured 48 hrs after last dose by quantitative RT-PCR analysis
Mus musculus [25] = test: Inhibition of IR expression in Balb/C mouse liver assessed as upregulation of IR-A transcript at 1.5 umol/kg, ip administered thrice a week for 2 weeks measured 48 hrs after last dose by quantitative RT-PCR analysis

pIC50 (BCL1): 6.05
SMILES: Cc1cn(CC(=O)N(CCNC(=O)CN(CCNC(=O)CN(CCNC(=O)CN(CCNC(=O)CN(CCNC(=O)CN(CCNC(=O)CN(CCNC(=O)CN(CCNC(=O)CN(CCNC(=O)CN(CCNC(=O)CN(CCNC(=O)CN(CCN)C(=O)Cn2ccc(N)nc2=O)C(=O)Cn2cnc3c(N)ncnc32)C(=O)Cn2ccc(N)nc2=O)C(=O)Cn2cnc3c(N)ncnc32)C(=O)Cn2cnc3c(=O)[nH]c(N)nc32)C(=O)Cn2cnc3c(N)ncnc32)C(=O)Cn2cc(C)c(=O)[nH]c2=O)C(=O)Cn2cnc3c(=O)[nH]c(N)nc32)C(=O)Cn2cnc3c(N)ncnc32)C(=O)Cn2ccc(N)nc2=O)C(=O)Cn2cnc3c(N)ncnc32)CC(=O)NCCN(CC(=O)NCCN(CC(=O)NCCN(CC(=O)N[C@@H](CCCCN)C(N)=O)C(=O)Cn2cnc3c(=O)[nH]c(N)nc32)C(=O)Cn2cnc3c(N)ncnc32)C(=O)Cn2cc(C)c(=O)[nH]c2=O)c(=O)[nH]c1=O

SMILES: Cc1cn(CC(=O)N(CCNC(=O)CN(CCNC(=O)CN(CCNC(=O)CN(CCNC(=O)CN(CCNC(=O)CN(CCNC(=O)CN(CCNC(=O)CN(CCNC(=O)CN(CCNC(=O)CN(CCNC(=O)CN(CCNC(=O)CN(CCNC(=O)[C@H](CCCCN)N(CCNC(=O)[C@H](CCCCN)NC(=O)[C@H](CCCCN)NC(=O)[C@H](CCCCN)NC(=O)[C@H](CCCCN)NC(=O)[C@H](CCCCN)NC(=O)[C@H](CCCCN)NC(=O)[C@H](CCCCN)NC(=O)[C@@H](N)CCCCN)C(=O)Cn2cc(C)c(=O)[nH]c2=O)C(=O)Cn2ccc(N)nc2=O)C(=O)Cn2cc(C)c(=O)[nH]c2=O)C(=O)Cn2cnc3c(N)ncnc32)C(=O)Cn2cnc3c(N)ncnc32)C(=O)Cn2ccc(N)nc2=O)C(=O)Cn2ccc(N)nc2=O)C(=O)Cn2cnc3c(N)ncnc32)C(=O)Cn2ccc(N)nc2=O)C(=O)Cn2cnc3c(N)ncnc32)C(=O)Cn2cc(C)c(=O)[nH]c2=O)C(=O)Cn2ccc(N)nc2=O)CC(=O)NCCN(CC(=O)NCCN(CC(=O)NCCN(CC(=O)N[C@@H](CCCCN)C(N)=O)C(=O)Cn2cnc3c(N)ncnc32)C(=O)Cn2cnc3c(=O)[nH]c(N)nc32)C(=O)Cn2ccc(N)nc2=O)c(=O)[nH]c1=O
Activity (Mus musculus [1]): Non-toxic
Activity (Mus musculus [2]): Non-toxic
Activity (Mus musculus [3]): Non-toxic
Activity (Mus musculus [4]): Non-toxic
Activity (Mus musculus [5]): Non-toxic
Activity (Mus musculus [6]): Non-toxic
Activity (Mus musculus [7]): Non-toxic
Activity (Mus musculus [8]): 145%
inhibition (Mus musculus [9]): inactive
Activity (Mus musculus [10]): inactive
Activity (Mus musculus [11]): inactive
inhibition (Mus musculus [12]): inactive

SMILES: COCCO[C@@H]1[C@H](OP(=O)(S)OC[C@H]2O[C@@H](n3cnc4c(N)ncnc43)[C@H](OCCOC)[C@@H]2O)[C@@H](COP(=O)(S)O[C@H]2[C@@H](OCCOC)[C@H](n3ccc(N)nc3=O)O[C@@H]2COP(=O)(S)O[C@H]2[C@@H](OCCOC)[C@H](n3cnc4c(N)ncnc43)O[C@@H]2COP(=O)(S)O[C@H]2[C@@H](OCCOC)[C@H](n3ccc(N)nc3=O)O[C@@H]2COP(=O)(S)O[C@H]2[C@@H](OCCOC)[C@H](n3cnc4c(=O)[nH]c(N)nc43)O[C@@H]2COP(=O)(S)O[C@H]2[C@@H](OCCOC)[C@H](n3cnc4c(=O)[nH]c(N)nc43)O[C@@H]2COP(=O)(S)O[C@H]2[C@@H](OCCOC)[C@H](n3ccc(N)nc3=O)O[C@@H]2COP(=O)(S)O[C@H]2C[C@H](n3cc(C)c(=O)[nH]c3=O)O[C@@H]2COP(=O)(S)O[C@H]2[C@@H](OCCOC)[C@H](n3ccc(N)nc3=O)O[C@@H]2COP(=O)(S)O[C@H]2[C@@H](OCCOC)[C@H](n3ccc(N)nc3=O)O[C@@H]2COP(=O)(S)O[C@H]2C[C@H](n3cc(C)c(=O)[nH]c3=O)O[C@@H]2COP(=O)(S)O[C@H]2[C@@H](OCCOC)[C@H](n3cnc4c(=O)[nH]c(N)nc43)O[C@@H]2COP(=O)(S)O[C@H]2C[C@H](n3cc(C)c(=O)[nH]c3=O)O[C@@H]2COP(=O)(S)O[C@H]2[C@@H](OCCOC)[C@H](n3ccc(N)nc3=O)O[C@@H]2COP(=O)(S)O[C@H]2[C@@H](OCCOC)[C@H](n3cnc4c(N)ncnc43)O[C@@H]2COP(=O)(S)O[C@H]2C[C@H](n3cc(C)c(=O)[nH]c3=O)O[C@@H]2COP(=O)(S)O[C@H]2[C@@H](OCCOC)[C@H](n3ccc(N)nc3=O)O[C@@H]2COP(=O)(S)O[C@H]2[C@@H](OCCOC)[C@H](n3ccc(N)nc3=O)O[C@@H]2COP(=O)(S)O[C@H]2[C@@H](OCCOC)[C@H](n3cnc4c(N)ncnc43)O[C@@H]2CO)O[C@H]1n1ccc(N)nc1=O (stereo partly specified)
Activity (Mus musculus [13]): Non-toxic
Activity (Mus musculus [14]): Non-toxic
Activity (Mus musculus [15]): Non-toxic
Activity (Mus musculus [16]): Non-toxic
Activity (Mus musculus [17]): Active
Activity (Mus musculus [18]): Active
Activity (Mus musculus [19]): Active
Activity (Mus musculus [20]): inactive
Activity (Mus musculus [21]): inactive
Activity (Mus musculus [22]): Active
Activity (Mus musculus [23]): Active
Activity (Mus musculus [24]): Active
Activity (Mus musculus [25]): Active
